The results in this text go back to ChEMBL document CHEMBL3611971, “Multifunctional novel Diallyl disulfide (DADS) derivatives with β-amyloid-reducing, cholinergic, antioxidant and metal chelating properties for the treatment of Alzheimer's disease” (Bioorg Med Chem, 2015).

pIC50: −log10 of the molar value.

A short description of series [1]: Metal chelating activity of the compound assessed as reduction of Cu2+-induced amyloid beta (1 to 42) (unknown origin) aggregation at 50 uM after 24 hrs by thioflavin-T-based fluorescence assay relative to control. It counts as physicochemical. An outline of the steps:
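Aβ1–42 was HFIP-treated, dried, and held as DMSO stock. Diluted in […] (pH 6.6) with […]; 25 μM peptide incubated with or without 25 μM Cu2+ and 50 μM compound, 37 °C, 24 h.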

Another series addresses Acetylcholinesterase (Electrophorus electricus, UniProt O42275). The experiment in a line: Inhibition of electric eel AChE using DTNB as substrate incubated for 5 mins prior to substrate addition measured after 2 mins by Ellman's method.
In another series the target is Cholinesterase (Equus caballus, UniProt P81908). Put plainly: Inhibition of equine serum BuChE using DTNB as substrate incubated for 5 mins prior to substrate addition measured after 2 mins by Ellman's method.
Sequence of Cholinesterase (P81908 whole entry): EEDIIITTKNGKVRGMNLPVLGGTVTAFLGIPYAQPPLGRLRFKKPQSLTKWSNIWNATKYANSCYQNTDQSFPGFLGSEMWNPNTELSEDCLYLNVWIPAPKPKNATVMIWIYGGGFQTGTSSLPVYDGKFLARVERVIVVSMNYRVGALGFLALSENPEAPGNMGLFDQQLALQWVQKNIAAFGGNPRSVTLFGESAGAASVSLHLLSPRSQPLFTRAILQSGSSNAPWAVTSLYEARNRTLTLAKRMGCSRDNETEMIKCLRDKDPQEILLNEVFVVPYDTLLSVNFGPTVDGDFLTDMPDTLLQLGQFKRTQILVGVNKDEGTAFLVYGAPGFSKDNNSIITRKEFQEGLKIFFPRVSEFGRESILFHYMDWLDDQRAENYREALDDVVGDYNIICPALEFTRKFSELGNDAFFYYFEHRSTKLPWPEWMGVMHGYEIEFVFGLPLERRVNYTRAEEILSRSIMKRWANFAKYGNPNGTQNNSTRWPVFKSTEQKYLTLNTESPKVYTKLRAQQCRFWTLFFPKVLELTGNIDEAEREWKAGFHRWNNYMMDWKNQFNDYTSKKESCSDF
Series [2] has as its target Amyloid-beta precursor protein (Homo sapiens) (UniProt P05067). The settings on record: at 25 µM.
Series [3] in a line: Metal chelating activity of the compound assessed as reduction of Cu2+-amyloid beta (1 to 42)-complex induced H2O2 production from ascorbate at 800 nM after 30 mins by HRP/Amplex Red assay relative to control. It counts as physicochemical. Also noted: scale not given: the % may be the effect or the level left. Conditions: 0.5 h, 0.8 µM; call rule not given here. An outline of the steps: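 Per well, in phosphate buffer (100 μL): CuCl2 400 nM, Aβ 200 nM, chelator 800 nM (1% v/v DMSO) and sodium ascorbate 10 mM, held 30 min at room temperature. Working solution with Amplex Red and HRP then added for another 30 min at room temperature. Fluorescence ex/em 530/590 nm. At least three measurements.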

A short description of series [4]: Cytotoxicity against HEK293 cells assessed as cell viability at 25 uM after 48 hrs by MTT assay relative to control. The class given is cell-based. Conditions: human, read-out: Activity. An outline of the steps:
(§1)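 HEK 293 cells grown in DMEM with 10% FBS and 1% penicillin–streptomycin at 37 °C, 5% CO2. Seeded at 5000 cells/well and cultured 24 h, then exposed 48 h to compound (DMSO stock diluted in complete medium; 0.1–100 μM final), in triplicate. MTT added for 4 h, formazan dissolved in DMSO, absorbance read at 570 nm against 630 nm reference. Mean ± SEM of 3 independent experiments.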

Series [5] is described as follows: Cytotoxicity against HEK293 cells assessed as cell viability at 100 uM after 48 hrs by MTT assay relative to control. It counts as cell-based. The settings on record: human, read-out: Activity. An outline of the steps:
as §1

Series [6] is described as follows: Cytotoxicity against HEK293 cells assessed as cell viability at 0.1 uM after 48 hrs by MTT assay relative to control. It counts as cell-based. The settings on record: human, read-out: Activity. An outline of the steps:
as §1

Series [7] in a line: Metal chelating activity of the compound assessed as reduction of Cu2+-induced amyloid beta (1 to 42) (unknown origin) aggregation at 50 uM after 24 hrs by transmission electron microscopic analysis. It counts as physicochemical. An outline of the steps: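 Aβ1–42 diluted in 20 mM phosphate buffer (pH 7.4) at 4 °C. Preincubated 2 min with Cu2+ (Aβ and Cu2+ each 25 μM final), then incubated 24 h at 37 °C with or without compound at 50 μM. Samples placed on carbon-coated grids for 2 min at room temperature, stained 2 min with 1% uranyl acetate, and imaged by TEM.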

The nature of series [8]: Cytotoxicity against HEK293 cells assessed as cell viability at 50 uM after 48 hrs by MTT assay relative to control. The class given is cell-based. The settings on record: human, read-out: Activity. An outline of the steps:
as §1

Series [9] in a line: Cytotoxicity against HEK293 cells assessed as cell viability at 10 uM after 48 hrs by MTT assay relative to control. The class given is cell-based. Conditions: human, read-out: Activity. An outline of the steps:
as §1

A short description of series [10]: Cytotoxicity against HEK293 cells assessed as cell viability at 1 uM after 48 hrs by MTT assay relative to control. It counts as cell-based. The settings on record: human, read-out: Activity. An outline of the steps: as §1
Series [11] is described as follows: Metal chelating activity of the compound assessed as formation of Cu2+-compound complex at 50 uM after 30 mins by UV-vis spectrometry. Conditions: 0.5 h. The class given is physicochemical. An outline of the steps:
(§2)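 UV absorption scan from 200 to 600 nm of compound in methanol, alone or with CuCl2 or FeSO4. Read after 30 min at room temperature, with compound and metal each at 50 μM final.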

A short description of series [12]: Metal chelating activity of the compound assessed as formation of Fe2+-compound complex at 50 uM after 30 mins by UV-vis spectrometry. It counts as physicochemical. The settings on record: 0.5 h. An outline of the steps:
as §2

The test system of the next series is HEK293. Put plainly: Cytotoxicity against HEK293 cells assessed as cell viability at 0.1 to 100 uM after 48 hrs by MTT assay relative to control. The class given is cell-based. The settings on record: human, hek293, 48 h. An outline of the steps:
as §1

Sequence of Amyloid-beta precursor protein (Homo sapiens) (P05067 whole entry): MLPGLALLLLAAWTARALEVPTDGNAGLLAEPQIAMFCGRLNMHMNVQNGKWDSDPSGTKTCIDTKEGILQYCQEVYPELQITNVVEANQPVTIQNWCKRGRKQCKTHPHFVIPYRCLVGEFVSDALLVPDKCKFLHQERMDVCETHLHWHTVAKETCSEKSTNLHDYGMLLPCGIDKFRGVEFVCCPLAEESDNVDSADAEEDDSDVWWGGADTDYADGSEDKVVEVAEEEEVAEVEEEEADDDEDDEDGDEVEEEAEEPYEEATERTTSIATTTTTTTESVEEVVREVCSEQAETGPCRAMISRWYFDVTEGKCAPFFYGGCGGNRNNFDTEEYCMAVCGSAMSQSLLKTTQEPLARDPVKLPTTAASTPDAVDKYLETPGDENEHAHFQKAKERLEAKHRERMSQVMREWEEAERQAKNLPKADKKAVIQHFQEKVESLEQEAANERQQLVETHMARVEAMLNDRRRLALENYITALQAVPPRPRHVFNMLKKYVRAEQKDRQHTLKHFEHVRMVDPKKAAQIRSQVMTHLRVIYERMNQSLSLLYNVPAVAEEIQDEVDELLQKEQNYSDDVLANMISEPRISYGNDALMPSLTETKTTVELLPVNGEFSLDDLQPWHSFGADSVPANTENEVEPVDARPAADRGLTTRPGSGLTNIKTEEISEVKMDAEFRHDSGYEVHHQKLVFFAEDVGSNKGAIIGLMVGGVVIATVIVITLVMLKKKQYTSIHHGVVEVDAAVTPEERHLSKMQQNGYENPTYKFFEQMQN
Sequence of Acetylcholinesterase (O42275 whole entry): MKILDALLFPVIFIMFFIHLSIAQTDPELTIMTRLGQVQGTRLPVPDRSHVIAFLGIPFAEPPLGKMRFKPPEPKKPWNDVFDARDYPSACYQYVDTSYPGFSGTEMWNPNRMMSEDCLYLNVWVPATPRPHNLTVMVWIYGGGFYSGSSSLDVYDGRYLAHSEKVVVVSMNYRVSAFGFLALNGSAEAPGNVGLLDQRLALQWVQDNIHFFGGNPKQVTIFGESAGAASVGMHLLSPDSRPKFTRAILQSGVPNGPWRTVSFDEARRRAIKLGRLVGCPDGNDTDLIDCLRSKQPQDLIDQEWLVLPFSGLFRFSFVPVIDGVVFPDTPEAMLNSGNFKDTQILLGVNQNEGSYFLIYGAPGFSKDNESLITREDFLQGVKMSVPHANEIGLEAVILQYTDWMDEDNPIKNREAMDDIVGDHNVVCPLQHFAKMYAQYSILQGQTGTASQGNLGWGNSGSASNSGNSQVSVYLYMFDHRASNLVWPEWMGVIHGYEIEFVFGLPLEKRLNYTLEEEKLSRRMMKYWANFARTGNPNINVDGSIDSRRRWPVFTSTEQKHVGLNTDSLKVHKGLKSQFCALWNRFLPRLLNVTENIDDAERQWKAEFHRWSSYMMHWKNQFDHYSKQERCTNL

`COc1cc(/C=C/C(=O)CC(=O)/C=C/c2ccc(O)c(OC)c2)ccc1O` [CURCUMIN]: in series [1], the “inhibition (INH)” value turned out to be 65.9%.

In the case of `Fc1ccccc1/C=C/CSSC/C=C/c1ccccc1F`, the negative-log IC50 (pIC50) at Acetylcholinesterase was 4.31; on Cholinesterase, less than 4.00. The inhibition in series [2] turned out to be 33.5%.

Consider `O=C(/C=C/c1ccc(Br)cc1)SSC(=O)/C=C/c1ccc(Br)cc1`, for which the pIC50 against Acetylcholinesterase was 6.47; at Cholinesterase it was 4.43. In addition, the inhibition in [2] was found to be 52.2%.

As to `COc1ccc(/C=C/CSSC/C=C/c2ccc(OC)c(OC)c2)cc1OC`, the negative logarithm of the IC50 (pIC50) on Acetylcholinesterase is 5.96; on Cholinesterase, 4.26. In series [2], the inhibition was found to be 61.2%.

For the molecule `Brc1cccc(/C=C/CSSC/C=C/c2cccc(Br)c2)c1`, the pIC50 is 4.63 on Acetylcholinesterase and 4.12 at Cholinesterase. In addition, the inhibition in series [2] turned out to be 39.4%.

As for `O=C(/C=C/c1cccc(Br)c1)SSC(=O)/C=C/c1cccc(Br)c1`, the values for the negative logarithm of the IC50 (pIC50) against Acetylcholinesterase and against Cholinesterase were 6.27 and 4.41, respectively. This molecule yielded an inhibition in series [2] of 68.7%.

`COc1ccc(/C=C/CSSC/C=C/c2ccc(OC)cc2)cc1`: the negative-log IC50 (pIC50) was 5.08 against Acetylcholinesterase and 4.23 on Cholinesterase. The molecule further came in with an inhibition in [2] of 58.5%.

Take `O=C(/C=C/c1ccc(F)cc1)SSC(=O)/C=C/c1ccc(F)cc1`: the pIC50 was 6.35 against Acetylcholinesterase and 4.49 against Cholinesterase. Besides, the inhibition in [2] stood at 62.4%.

With `Clc1cc(Cl)cc(/C=C/CSSC/C=C/c2cc(Cl)cc(Cl)c2)c1`, the pIC50 against Acetylcholinesterase was 4.19; at Cholinesterase, less than 4.00. In series [2], this molecule returned an inhibition of 47.5%.

Turning to `Fc1cccc(/C=C/CSSC/C=C/c2cccc(F)c2)c1`, the pIC50 at Acetylcholinesterase was 4.27; on Cholinesterase, less than 4.00. The molecule also returned an inhibition in series [2] of 44.2%.

Take `COc1ccc(/C=C/C(=O)SSC(=O)/C=C/c2ccc(OC)cc2)cc1`: the pIC50 on Acetylcholinesterase is 6.66; at Cholinesterase it was 4.80. Moreover, the inhibition in series [2] stood at 63.5%.

Take `Clc1cccc(/C=C/CSSC/C=C/c2cccc(Cl)c2)c1`: the negative-log IC50 (pIC50) on Acetylcholinesterase was 4.35; against Cholinesterase it was less than 4.00. In addition, in [2], the inhibition was 52.4%.

As to `Brc1ccc(/C=C/CSSC/C=C/c2ccc(Br)cc2)cc1`, the results for the negative-log IC50 (pIC50) at Acetylcholinesterase and against Cholinesterase were 4.68 and 4.14, respectively. In addition, the inhibition in [2] stood at 37.5%.

Take `COc1cc(/C=C/CSSC/C=C/c2ccc(O)c(OC)c2)ccc1O`: the pIC50 against Acetylcholinesterase is 5.84; on Cholinesterase, 4.24. Also, the inhibition in series [2] came out at 66.9%.

For the molecule `O=C(O)CN(CCN(CC(=O)O)CC(=O)O)CC(=O)O` [EDETIC ACID], the Activity in [3] was greater than 80%.

In the case of `Fc1cccc(F)c1/C=C/CSSC/C=C/c1c(F)cccc1F`, the results for the negative-log IC50 (pIC50) against Acetylcholinesterase and against Cholinesterase were 4.37 and less than 4.00, respectively. The molecule further returned an inhibition in series [2] of 39.5%.

For `COc1ccc(/C=C/C(=O)SSC(=O)/C=C/c2ccc(OC)cc2OC)c(OC)c1`, the pIC50 at Acetylcholinesterase was 6.85; against Cholinesterase, 4.83. The same molecule returned an inhibition in series [2] of 69%.

Consider `Clc1ccc(/C=C/CSSC/C=C/c2ccc(Cl)cc2)cc1`, for which the pIC50 was 4.43 against Acetylcholinesterase and 4.03 against Cholinesterase. Also, the inhibition in series [2] is 48.2%.

Consider `O=C(/C=C/c1ccc(O)cc1)SSC(=O)/C=C/c1ccc(O)cc1`, for which the negative logarithm of the IC50 (pIC50) at Acetylcholinesterase was 6.68; on Cholinesterase it was 4.61. Besides, the inhibition in [2] stood at 66.4%.

Take `O=C(/C=C/c1ccc(Cl)cc1)SSC(=O)/C=C/c1ccc(Cl)cc1`: the values for the pIC50 on Acetylcholinesterase and at Cholinesterase were 6.29 and 4.45, respectively. The inhibition in [2] came to 65.6%.

For `Oc1ccc(/C=C/CSSC/C=C/c2ccc(O)cc2)cc1`, the pIC50 is 4.91 at Acetylcholinesterase and 4.20 on Cholinesterase. The inhibition in series [2] came to 53%.

As to `COc1cc(/C=C/C(=O)SSC(=O)/C=C/c2ccc(O)c(OC)c2)ccc1O`, the viability at 48 h, 25 µM in series [4] amounted to 92.3%. In addition, in series [5], the viability at 48 h, 100 µM is 80.9%. For the same molecule, the pIC50 against Acetylcholinesterase was 6.92; against Cholinesterase, 4.89. For the same molecule, the viability at 48 h, 0.1 µM in series [6] came out at 97.3%. Moreover, the entries for the “inhibition (INH)” value in series [7] and in series [1] were “Active” and 78.5%, respectively. The viability at 48 h, 50 µM in [8] was found to be 90.1%. Further, the inhibition in series [2] was 71.4%. For the same molecule, the Activity in series [3] was 62%; in [11], “Active”; in series [12] it was “Active”; in the series with HEK293 it was “Dose-dependent effect”. The viability at 48 h, 10 µM in series [9] stood at 94.4%. For the same molecule, the viability at 48 h, 1 µM in series [10] was determined as 96.5%.

For the molecule `COc1ccc(/C=C/C(=O)SSC(=O)/C=C/c2ccc(OC)c(OC)c2)cc1OC`, the viability at 48 h, 25 µM in series [4] is 95.7%. In series [5], the viability at 48 h, 100 µM turned out to be 88.6%. In addition, the negative-log IC50 (pIC50) on Acetylcholinesterase was 7.25; against Cholinesterase, 4.87. The viability at 48 h, 0.1 µM in series [6] amounted to 98.9%. In addition, the “inhibition (INH)” value is on record as “Active” in series [7] and 80.9% in series [1]. In addition, the viability at 48 h, 50 µM in series [8] was 92.8%. Moreover, the inhibition in [2] worked out at 74.2%. In addition, the Activity in series [3] is listed as 72%; in series [11], “Active”; in series [12] it was “Active”; in the series on HEK293, “Dose-dependent effect”. Besides, the viability at 48 h, 10 µM in series [9] amounted to 95.4%. Further, in series [10], the viability at 48 h, 1 µM was determined as 96.1%.
